Assay [1] addresses Prostaglandin G/H synthase 1 (Homo sapiens, UniProt P23219). Description: Inhibitory activity against human prostaglandin G/H synthase 1 in platelet-rich plasma measured by the presence of thromboxane A2. Put shortly: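 Human peripheral blood drawn into heparin; platelet-rich plasma collected by centrifugation (200×g, 20 min, room temperature) and diluted 1:20 in 0.9% NaCl. Compound or vehicle preincubated 15 min at 37 °C, then stimulated with calcium ionophore A-23187 (free acid) for 15 min at 37 °C, then chilled on ice 5 min. Supernatant thromboxane B2 measured by radioimmunoassay.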

The target in assay [2] is T1, Prostaglandin G/H synthase 2 (Homo sapiens, UniProt P35354).
T1 sequence (P35354 whole entry): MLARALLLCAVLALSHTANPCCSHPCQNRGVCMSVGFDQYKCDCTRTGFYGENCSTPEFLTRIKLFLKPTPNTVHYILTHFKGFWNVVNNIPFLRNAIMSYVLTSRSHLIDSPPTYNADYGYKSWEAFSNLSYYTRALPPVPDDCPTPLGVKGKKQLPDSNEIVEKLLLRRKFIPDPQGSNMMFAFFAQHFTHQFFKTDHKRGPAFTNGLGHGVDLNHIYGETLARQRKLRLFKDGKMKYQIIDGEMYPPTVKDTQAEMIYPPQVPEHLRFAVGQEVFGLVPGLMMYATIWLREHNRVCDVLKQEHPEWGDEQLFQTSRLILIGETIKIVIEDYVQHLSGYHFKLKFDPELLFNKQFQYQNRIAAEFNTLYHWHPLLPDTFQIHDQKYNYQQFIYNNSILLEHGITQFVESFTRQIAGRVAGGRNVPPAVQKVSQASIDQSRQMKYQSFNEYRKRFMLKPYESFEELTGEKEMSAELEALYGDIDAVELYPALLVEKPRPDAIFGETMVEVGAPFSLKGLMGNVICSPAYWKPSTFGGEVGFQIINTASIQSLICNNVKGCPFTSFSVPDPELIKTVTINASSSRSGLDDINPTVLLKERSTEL
Put plainly: Inhibitory activity against human prostaglandin G/H synthase 2 in ECV-304 cells measured by the presence of PGE-2. Type of assay: cell-based.

Sequence of Prostaglandin G/H synthase 1 (P23219 whole entry): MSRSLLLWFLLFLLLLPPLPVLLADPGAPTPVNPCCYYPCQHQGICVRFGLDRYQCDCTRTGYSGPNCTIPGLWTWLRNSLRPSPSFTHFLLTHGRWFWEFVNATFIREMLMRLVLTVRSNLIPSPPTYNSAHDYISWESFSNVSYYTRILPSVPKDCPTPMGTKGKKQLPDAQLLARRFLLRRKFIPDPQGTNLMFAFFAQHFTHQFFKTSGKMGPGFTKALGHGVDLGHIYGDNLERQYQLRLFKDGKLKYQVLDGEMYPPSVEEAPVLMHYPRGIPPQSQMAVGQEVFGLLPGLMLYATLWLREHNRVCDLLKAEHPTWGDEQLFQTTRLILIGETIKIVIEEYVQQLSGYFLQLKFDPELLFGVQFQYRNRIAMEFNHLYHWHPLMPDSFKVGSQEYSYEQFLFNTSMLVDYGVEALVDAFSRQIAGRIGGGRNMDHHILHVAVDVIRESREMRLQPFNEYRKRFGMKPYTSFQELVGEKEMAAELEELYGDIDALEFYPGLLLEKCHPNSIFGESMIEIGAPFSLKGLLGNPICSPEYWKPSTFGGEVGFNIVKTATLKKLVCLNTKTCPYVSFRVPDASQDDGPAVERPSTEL

As usually defined, the IC50 is the concentration that gives 50% inhibition. As to `COc1ccc(-n2nc(-c3ccc(Cl)cc3)c3c2CCCCC3)cc1`, the IC50 in assay [1] is more than 10 µM.
For `Cc1ccc(NNC(=O)c2ccc(Cl)cc2)cc1`, the IC50 was more than 10 µM in assay [1] and 0.01 µM in assay [2].
Regarding `COc1ccc(-n2nc(-c3ccc(Cl)cc3)c3c2CCC(F)C3)cc1` (configuration not stated), the IC50 in assay [1] was more than 10 µM.
`Clc1ccc(-c2nn(-c3ccc(Cl)cc3)c3c2CCCCC3)cc1`: the IC50 in assay [1] was more than 10 µM.
On to `O=C(NNc1ccc(Cl)cc1)c1ccccc1`, for which the IC50 in assay [1] is more than 10 µM; in assay [2] it was 0.53 µM.
The corresponding values for `O=C(NNc1ccc(Cl)cc1)c1ccc(Cl)cc1` are more than 10 µM and 0.34 µM.
For the compound `CS(=O)(=O)c1ccc(-n2nc(-c3ccc(F)cc3)c3c2CCCC3)cc1`, the IC50 in assay [1] and in assay [2] was more than 10 µM each time.
As to `O=C(NNc1ccccc1)c1ccc(Cl)cc1`, the IC50 is more than 10 µM in assay [1] and 0.33 µM in assay [2].
With `CS(=O)(=O)c1ccc(-n2nc(-c3ccc(Cl)cc3)c3c2CCCC3)cc1`, the IC50 in assay [1] and in assay [2] was more than 10 µM throughout.
Turning to `CS(=O)(=O)c1ccc(-n2nc(-c3ccc(Cl)cc3)c3c2CCCCC3)cc1`, in assay [2], the 50% inhibitory concentration (IC50) was more than 10 µM.
On to `Cc1ccc(-n2nc(-c3ccc(Cl)cc3)c3c2CCCCC3)cc1`, for which the IC50 in assay [1] was more than 10 µM.
Turning to `O=C(NNc1ccccc1)c1ccccc1`, the IC50 in assay [1] was more than 10 µM; in assay [2], 10 µM.
Turning to `COc1ccc(-n2nc(-c3ccc(Cl)cc3)c3c2CCC(O)C3)cc1` (configuration not stated), the values for the IC50 in assay [1] and in assay [2] were more than 10 µM and 0.46 µM, respectively.
The corresponding values for `COc1ccc(NNC(=O)c2ccccc2)cc1` are more than 10 µM and 0.18 µM.
The corresponding values for `CS(=O)(=O)c1ccc(NNC(=O)c2ccc(Cl)cc2)cc1` are more than 10 µM and more than 10 µM.
Regarding `COc1ccc(C(=O)NNc2ccc(Cl)cc2)cc1`, the IC50 in assay [1] was more than 10 µM; in assay [2], 0.47 µM.
Consider `Cc1ccc(NNC(=O)c2ccccc2)cc1`, for which the IC50 in assay [1] was more than 10 µM; in assay [2], 0.33 µM.
On to `CS(=O)(=O)c1ccc(NNC(=O)c2ccccc2)cc1`, for which the IC50 in assay [1] and in assay [2] was more than 10 µM throughout.
`COc1ccc(C(=O)NNc2ccccc2)cc1`: the IC50 in assay [1] and in assay [2] was more than 10 µM throughout.
Consider `COc1ccc(-n2nc(-c3ccc(Cl)cc3)c3c2CCC(NOC(C)=O)C3)cc1` (configuration not stated), for which the IC50 in assay [1] and in assay [2] was more than 10 µM in each case.
For the compound `COc1ccc(-n2nc(-c3ccc(Cl)cc3)c3c2CCC(N(O)C(C)=O)C3)cc1` (configuration not stated), the figures for the IC50 in assay [1] and in assay [2] were more than 10 µM and 2.4 µM, respectively.
With `Clc1ccc(-c2nn(-c3ccc(Cl)cc3)c3c2CCC3)cc1`, the half-inhibitory concentration (IC50) in assay [1] and in assay [2] was more than 10 µM each time.
As for `COc1ccc(NNC(=O)c2ccc(Cl)cc2)cc1`, the IC50 in assay [1] was more than 10 µM; in assay [2] it was 0.13 µM.
For `c1ccc(-c2nn(-c3ccccc3)c3c2CCC3)cc1`, the IC50 in assay [1] is more than 10 µM.

Values taken from ChEMBL document CHEMBL1133431, “1,3-Diarylcycloalkanopyrazoles and diphenyl hydrazides as selective inhibitors of cyclooxygenase-2” (Bioorg Med Chem Lett, 2000).
